Measurements published in ChEMBL document CHEMBL1629517, “Molecular properties prediction, synthesis and antimicrobial activity of some newer oxadiazole derivatives” (2010).
≈ marks a conversion by molar mass, not a printed value.

Key:
Escherichia coli [1] = test: Antibacterial activity against Escherichia coli ATCC 25922 at 200 ug/ml after 24 hrs by disc-diffusion method; assay type: functional; details: ATCC 25922, 24 h, read-out: IZ
Escherichia coli [2] = test: Antibacterial activity against Escherichia coli ATCC 25922 after 18 to 24 hrs; assay type: functional
Pseudomonas aeruginosa [3] = test: Antibacterial activity against Pseudomonas aeruginosa ATCC 27853 at 100 ug/ml after 24 hrs by disc-diffusion method; assay type: functional; details: ATCC 27853, 24 h, read-out: IZ
Escherichia coli [4] = test: Antibacterial activity against Escherichia coli ATCC 25922 after 24 hrs by broth dilution technique; assay type: functional; details: ATCC 25922, 24 h
Method in brief: (§1)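 MIC by broth dilution: nutrient broth containing logarithmic two-fold serial dilutions of compound was inoculated with about 5 × 10⁵ c.f.u. of actively dividing bacteria.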

Aspergillus niger [5] = test: Antifungal activity against Aspergillus niger at 200 ug/ml after 48 hrs by agar diffusion method; assay type: functional; details: read-out: IZ
Method in brief: (§2)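 Agar well diffusion on Sabouraud agar (peptone 1 g, D-glucose 4 g, agar 2 g per 100 ml water, pH 5.7). Plates were lawned with a saline suspension of spores, excess was decanted, and plates were dried 1 h at 37 °C. Compounds in DMSO went into punched wells, and inhibition zones were measured against controls, with voriconazole as standard.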

Bacillus subtilis [6] = test: Antibacterial activity against Bacillus subtilis ATCC 6633 after 24 hrs by broth dilution technique; assay type: functional; details: ATCC 6633, 24 h; method in brief: as §1
Bacillus subtilis [7] = test: Antibacterial activity against Bacillus subtilis ATCC 6633 at 200 ug/ml after 24 hrs by disc-diffusion method; assay type: functional; details: ATCC 6633, 24 h, read-out: IZ
Pseudomonas aeruginosa [8] = test: Antibacterial activity against Pseudomonas aeruginosa ATCC 27853 after 18 to 24 hrs; assay type: functional
Candida albicans [9] = test: Antifungal activity against Candida albicans at 200 ug/ml after 48 hrs by agar diffusion method; assay type: functional; details: read-out: IZ; method in brief: as §2
Staphylococcus aureus [10] = test: Antibacterial activity against Staphylococcus aureus ATCC 25923 at 200 ug/ml after 24 hrs by disc-diffusion method; assay type: functional; details: ATCC 25923, 24 h, read-out: IZ
Candida albicans [11] = test: Antifungal activity against Candida albicans after 48 hrs; assay type: functional
Bacillus subtilis [12] = test: Antibacterial activity against Bacillus subtilis ATCC 6633 at 100 ug/ml after 24 hrs by disc-diffusion method; assay type: functional; details: ATCC 6633, 24 h, read-out: IZ
Staphylococcus aureus [13] = test: Antibacterial activity against Staphylococcus aureus ATCC 25923 after 18 to 24 hrs; assay type: functional
Bacillus subtilis [14] = test: Antibacterial activity against Bacillus subtilis ATCC 6633 after 18 to 24 hrs; assay type: functional
Aspergillus niger [15] = test: Antifungal activity against Aspergillus niger after 48 hrs; assay type: functional
Escherichia coli [16] = test: Antibacterial activity against Escherichia coli ATCC 25922 at 100 ug/ml after 24 hrs by disc-diffusion method; assay type: functional; details: ATCC 25922, 24 h, read-out: IZ
Pseudomonas aeruginosa [17] = test: Antibacterial activity against Pseudomonas aeruginosa ATCC 27853 after 24 hrs by broth dilution technique; assay type: functional; details: ATCC 27853, 24 h; method in brief: as §1
Candida albicans [18] = test: Antifungal activity against Candida albicans at 100 ug/ml after 48 hrs by agar diffusion method; assay type: functional; details: read-out: IZ; method in brief: as §2
Pseudomonas aeruginosa [19] = test: Antibacterial activity against Pseudomonas aeruginosa ATCC 27853 at 200 ug/ml after 24 hrs by disc-diffusion method; assay type: functional; details: ATCC 27853, 24 h, read-out: IZ
Aspergillus niger [20] = test: Antifungal activity against Aspergillus niger at 100 ug/ml after 3 to 4 days by agar diffusion method; details: read-out: IZ
Staphylococcus aureus [21] = test: Antibacterial activity against Staphylococcus aureus ATCC 25923 at 100 ug/ml after 24 hrs by disc-diffusion method; assay type: functional; details: ATCC 25923, 24 h, read-out: IZ
Staphylococcus aureus [22] = test: Antibacterial activity against Staphylococcus aureus ATCC 25923 after 24 hrs by broth dilution technique; assay type: functional; details: ATCC 25923, 24 h; method in brief: as §1

SMILES	zone of inhibition at 200 µg/mL (Escherichia coli [1]) [mm]	MBC (Escherichia coli [2]) [µg/mL]	zone of inhibition at 100 µg/mL (Pseudomonas aeruginosa [3]) [mm]	MIC (Escherichia coli [4]) [µg/mL]	zone of inhibition at 200 µg/mL (Aspergillus niger [5]) [mm]	MIC (Bacillus subtilis [6]) [µg/mL]	zone of inhibition at 200 µg/mL (Bacillus subtilis [7]) [mm]	MBC (Pseudomonas aeruginosa [8]) [µg/mL]	zone of inhibition at 200 µg/mL (Candida albicans [9]) [mm]	zone of inhibition at 200 µg/mL (Staphylococcus aureus [10]) [mm]	MFC (Candida albicans [11]) [µg/mL]	MIC (Candida albicans [11]) [µg/mL]	zone of inhibition at 100 µg/mL (Bacillus subtilis [12]) [mm]	MBC (Staphylococcus aureus [13]) [µg/mL]	MBC (Bacillus subtilis [14]) [µg/mL]	MFC (Aspergillus niger [15]) [µg/mL]	MIC (Aspergillus niger [15]) [µg/mL]	zone of inhibition at 100 µg/mL (Escherichia coli [16]) [mm]	MIC (Pseudomonas aeruginosa [17]) [µg/mL]	zone of inhibition at 100 µg/mL (Candida albicans [18]) [mm]	other results
COc1cc(/C=C/C(=O)c2ccc(O)cc2)ccc1OCc1nnc(-c2ccccc2)o1	23	50 (≈ 117 µM)	25	12.5 (≈ 29.2 µM)	24	12.5 (≈ 29.2 µM)	15	50 (≈ 117 µM)	18	18	25 (≈ 58.4 µM)	12.5 (≈ 29.2 µM)	13	50 (≈ 117 µM)	25 (≈ 58.4 µM)	50 (≈ 117 µM)	25 (≈ 58.4 µM)	21	25 (≈ 58.4 µM)	16	zone of inhibition at 200 µg/mL (Pseudomonas aeruginosa [19]): 27 mm; zone of inhibition at 100 µg/mL (Aspergillus niger [20]): 22 mm; zone of inhibition at 100 µg/mL (Staphylococcus aureus [21]): 17 mm; MIC (Staphylococcus aureus [22]): 25 µg/mL (≈ 58.4 µM)
COc1ccc(C(=O)/C=C/c2ccc(OCc3nnc(-c4ccccc4)o3)c(OC)c2)cc1	21	25 (≈ 56.5 µM)	25	12.5 (≈ 28.3 µM)	24	6 (≈ 13.6 µM)	14	50 (≈ 113 µM)	17	18	25 (≈ 56.5 µM)	6 (≈ 13.6 µM)	12	25 (≈ 56.5 µM)	12.5 (≈ 28.3 µM)	25 (≈ 56.5 µM)	12.5 (≈ 28.3 µM)	19	12.5 (≈ 28.3 µM)	15	zone of inhibition at 200 µg/mL (Pseudomonas aeruginosa [19]): 26 mm; zone of inhibition at 100 µg/mL (Aspergillus niger [20]): 23 mm; zone of inhibition at 100 µg/mL (Staphylococcus aureus [21]): 16 mm; MIC (Staphylococcus aureus [22]): 12.5 µg/mL (≈ 28.3 µM)
COc1cc(/C=C/C(=O)c2ccccc2)ccc1OCc1nnc(-c2ccccc2O)o1	22	12.5 (≈ 29.2 µM)	25	6 (≈ 14 µM)	25	6 (≈ 14 µM)	16	12.5 (≈ 29.2 µM)	20	19	12.5 (≈ 29.2 µM)	6 (≈ 14 µM)	15	12.5 (≈ 29.2 µM)	12.5 (≈ 29.2 µM)	12.5 (≈ 29.2 µM)	6 (≈ 14 µM)	20	6 (≈ 14 µM)	18	zone of inhibition at 200 µg/mL (Pseudomonas aeruginosa [19]): 27 mm; zone of inhibition at 100 µg/mL (Aspergillus niger [20]): 22 mm; zone of inhibition at 100 µg/mL (Staphylococcus aureus [21]): 17 mm; MIC (Staphylococcus aureus [22]): 6 µg/mL (≈ 14 µM)
